In ChEMBL document CHEMBL4819071, “Design, synthesis and in-vitro evaluation of fluorinated triazoles as multi-target directed ligands for Alzheimer disease” (Bioorg Med Chem Lett, 2021):
One block for each compound: values may come before it. Activity calls are given as the source filed them. The rule behind the calls is not given here.

Key:
[1] = (§1) Cytotoxicity against rat PC-12 cells assessed as cell viability at 40 uM measured after 24 hrs by Alamar blue assay relative to control; type: cell-based; conditions: PC-12 cells, read-out: Activity
In short: (§2)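 PC-12 neuronal cells incubated 24 h with compound at 40 µM. Viability read with Alamar Blue and expressed as percent of untreated cells.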

[2] = target: T1, Amyloid-beta precursor protein (Homo sapiens, UniProt P05067); test: Inhibition of amyloid beta (1 to 42 ) (unknown origin) self aggregation at 40 uM after 24 hrs by thioflavin-T fluorescence method
T1 sequence (P05067 whole entry): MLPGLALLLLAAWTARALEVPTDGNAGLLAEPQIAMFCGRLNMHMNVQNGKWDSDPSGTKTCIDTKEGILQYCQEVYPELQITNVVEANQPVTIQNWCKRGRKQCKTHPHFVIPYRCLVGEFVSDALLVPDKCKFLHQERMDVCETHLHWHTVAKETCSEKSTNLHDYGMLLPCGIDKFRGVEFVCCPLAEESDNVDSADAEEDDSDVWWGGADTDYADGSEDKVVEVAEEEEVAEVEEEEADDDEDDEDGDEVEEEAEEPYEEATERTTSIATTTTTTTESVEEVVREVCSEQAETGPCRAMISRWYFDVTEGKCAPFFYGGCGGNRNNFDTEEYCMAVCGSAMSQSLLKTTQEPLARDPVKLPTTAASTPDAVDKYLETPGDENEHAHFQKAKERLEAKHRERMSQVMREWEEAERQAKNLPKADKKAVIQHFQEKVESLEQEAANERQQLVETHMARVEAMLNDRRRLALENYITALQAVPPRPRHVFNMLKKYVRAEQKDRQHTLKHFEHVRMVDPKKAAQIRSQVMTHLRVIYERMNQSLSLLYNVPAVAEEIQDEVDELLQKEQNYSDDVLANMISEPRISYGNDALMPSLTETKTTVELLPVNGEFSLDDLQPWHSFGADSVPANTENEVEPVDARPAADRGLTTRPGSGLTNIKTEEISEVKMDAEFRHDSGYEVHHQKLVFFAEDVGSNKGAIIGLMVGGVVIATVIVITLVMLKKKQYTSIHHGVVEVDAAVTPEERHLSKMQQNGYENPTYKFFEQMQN
In short: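 Aβ42 (10 µM) incubated with compound (40 µM) for 24 h at 37 °C. Fibril formation quantified by Thioflavin T and given as percent of Aβ42 left to fibrillate alone. n = 3, Dunnett test.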

PC-12 [3] = test: as §1; type: cell-based; conditions: pc-12, 24 h, 40 µM; in short: as §2
[4] = target: T1, Amyloid-beta precursor protein; test: Inhibition of amyloid beta (1 to 42 ) (unknown origin) self aggregation at 40 uM measured after 24 hrs in presence of copper ion by thioflavin-T fluorescence method
In short: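 Aβ42 (10 µM) incubated with Cu2+ (10 µM) and compound for 24 h at 37 °C with shaking at 180 rpm. Percent fibril formation determined by Thioflavin T. Compared against Aβ42 alone and Aβ42 + Cu2+ by Dunnett test. n = 3.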

[5] = Metal chelating activity assessed as Fe3+-compound complex formation by measuring hyperchromic shift at 50 uM incubated for 30 mins by UV-visible spectrophotometry
[6] = Metal chelating activity assessed as Cu2+-compound complex formation by measuring hyperchromic shift at 50 uM incubated for 30 mins by UV-visible spectrophotometry
[7] = Metal chelating activity assessed as Zn2+-compound complex formation by measuring hyperchromic shift at 50 uM incubated for 30 mins by UV-visible spectrophotometry
PC-12 [8] = test: Anti-inflammatory activity in rat PC-12 cells assessed as decrease in LPS-stimulated ROS accumulation at 40 uM measured after 24 hrs by DCFH-DA staining based FACS […] assay; type: functional, cell-based
In short: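 PC-12 cells inflamed with LPS (10 µg/mL), then treated with compound at 40 µM for 24 h. ROS measured by DCFDA flow cytometry. Cells gated on FSC/SSC, singlets selected (FSC area vs height), and dead cells excluded by propidium iodide. The percentage of DCFDA ROS-high live cells was taken from the FL1 vs FSC dot plot quadrant. n = 3.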

[9] = target: T1, Amyloid-beta precursor protein; test: Inhibition of amyloid beta (1 to 42 ) (unknown origin) self aggregation measured after 24 hrs by thioflavin-T fluorescence method
[10] = Metal chelating activity assessed as Cu2+-compound complex formation at compound:Cu2+ concentration ratio of 1:1 to 1:6 incubated for 30 mins by UV-visible spectrophotometry
In short: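 Compound titrated with Cu2+ at compound:Cu ratios 1:1 to 1:6 in HEPES buffer at room temperature. UV–vis spectra recorded over about 240–320 nm. Absorbance plotted against ratio and fitted linearly.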

[11] = Metal chelating activity assessed as Fe3+-compound complex formation at compound:Fe3+ concentration ratio of 1:1 to 1:5 incubated for 30 mins by UV-visible spectrophotometry
In short: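 Compound combined with Fe3+ at compound:Fe ratios 1:1, 1:3 and 1:5 in HEPES buffer at room temperature. UV–vis spectra recorded over about 250–350 nm.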

[12] = Metal chelating activity assessed as Zn2+-compound complex formation at incremental dose of compound incubated for 30 mins by UV-visible spectrophotometry

inhibition [2]: inactive
SMILES: O=C(Nc1ccccc1)c1cn(-c2ccc(C(O)(C(F)(F)F)C(F)(F)F)cc2)nn1
viability at 24 h, 40 µM [1]: > 60%

inhibition [2]: Active
SMILES: Cc1ccc(NC(=O)c2cn(-c3ccc(C(O)(C(F)(F)F)C(F)(F)F)cc3)nn2)cc1C
viability at 24 h, 40 µM [1]: > 60%

SMILES: O=C(Nc1ccc(C(O)(C(F)(F)F)C(F)(F)F)cc1)c1cn(-c2ccccc2)nn1
Activity (PC-12 [3]): Toxic

inhibition [2]: inactive
SMILES: Cc1ccc(-n2cc(CNc3ccc(C(O)(C(F)(F)F)C(F)(F)F)cc3)nn2)cc1C
viability at 24 h, 40 µM [1]: > 60%

inhibition [2]: Active | inhibition [4]: < 50%
SMILES: COc1ccc(-n2cc(CNc3ccc(C(O)(C(F)(F)F)C(F)(F)F)cc3)nn2)cc1OC
viability at 24 h, 40 µM [1]: > 60%

SMILES: OC(c1ccc(NCc2cn(-c3ccccc3)nn2)cc1)(C(F)(F)F)C(F)(F)F
Activity (PC-12 [3]): Toxic

inhibition [2]: Active | inhibition [4]: < 50% | Activity [5]: Active | Activity [6]: Active | Activity [7]: Active | IC50 [9]: 4.6 µM | Activity [10]: Active | Activity [11]: Active | Activity [12]: Active
SMILES: Cc1ccc(-n2cc(C(=O)Nc3ccc(C(O)(C(F)(F)F)C(F)(F)F)cc3)nn2)cc1C
viability at 24 h, 40 µM [1]: > 60% | Activity (PC-12 [8]): Active
